Assay results published in ChEMBL document CHEMBL1938232 (Bioorg Med Chem, 2012).

Assays:
[1] = biological target: Hepatocyte growth factor receptor (Homo sapiens, UniProt P08581); experiment: Inhibition of MET using Bio-HER2tide as substrate by TR-FRET assay in presence of 50 uM of ATP
[2] = biological target: ALK tyrosine kinase receptor (Homo sapiens, UniProt Q9UM73)
[3] = biological target: Mast/stem cell growth factor receptor Kit (Homo sapiens, UniProt P10721); experiment: Inhibition of KIT using Bio-HER2tide as substrate by TR-FRET assay in presence of 50 uM of ATP
KARPAS-299 [4] = experiment: Antiproliferative activity against human KARPAS299 cells after 96 hrs by cell counting assay; assay type: functional, cell-based; details: KARPAS-299, 96 h
Method in brief: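 KARPAS-299 cells exposed to a range of compound concentrations for 96 h. Growth inhibition read by Cell Counting Kit-8.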

[5] = Clearance in human liver microsomes assessed as per mg of protein after 30 mins by LC/MS analysis; assay type: ADME, Microsome; details: read-out: CLH
Method in brief: (§1)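 1 µM compound incubated at 37 °C for 30 min with liver microsomes (0.5 mg protein/mL) in 50 mM phosphate buffer pH 7.4 with 1 mM NADPH. Reaction stopped with threefold volume of acetonitrile and centrifuged. Remaining compound in supernatant quantified by LC/MS.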

[6] = biological target: Vascular endothelial growth factor receptor 2 (Homo sapiens, UniProt P35968); experiment: Inhibition of KDR using Bio-Gastrintide as substrate by TR-FRET assay in presence of 50 uM of ATP
[7] = Clearance in mouse liver microsomes assessed as per mg of protein after 30 mins by LC/MS analysis; assay type: ADME, Microsome; details: read-out: CLH; method in brief: as §1
NCI-H2228 = experiment: Antitumor activity against human NCI-H2228 cells expressing EML4-ALK xenografted mouse model assessed as tumor growth inhibition at 20 mg/kg, po; assay type: functional; details: read-out: GI
[8] = AUC in cynomolgus monkey at 0.5 mg/kg, po; assay type: ADME, organism-based, Macaca fascicularis; parameters: dose 0.5 mg/kg, route oral; details: plasma
Method in brief: (§2)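 Fasted cynomolgus monkeys, n = 2 per group, dosed po or iv at 0.5 mg/kg in 10% DMSO, 20% HP-β-CD and 0.02 M HCl in water. Heparinized blood sampled at 0.08–48 h after iv and 0.50–48 h after po. Plasma quantified by LC–MS/MS.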

KARPAS-299 [9] = experiment: Antitumor activity against human KARPAS299 cells expressing NPM-ALK xenografted mouse model assessed as tumor growth inhibition at 20 mg/kg, po; assay type: functional; details: read-out: GI
[10] = Total clearance in cynomolgus monkey at 0.5 mg/kg, iv; assay type: ADME, organism-based, Macaca fascicularis; parameters: dose 0.5 mg/kg, route intravenous; details: in vivo; method in brief: as §2
[11] = Half life in Sprague-Dawley rat at 1 mg/kg, iv; assay type: ADME, organism-based; parameters: dose 1 mg/kg, route intravenous; details: in vivo
Method in brief: (§3)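 Sprague–Dawley rats, n = 3 per group, dosed po or iv at 1 mg/kg in 10% N,N-dimethylacetamide, 20% HP-β-CD and 0.02 M HCl in water. Heparinized blood taken at 0.08–72 h after iv and 0.50–72 h after po. Plasma analysed by LC–MS/MS.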

[12] = Oral bioavailability in Sprague-Dawley rat at 1 mg/kg; assay type: ADME, organism-based; details: in vivo; method in brief: as §3
[13] = Oral bioavailability in cynomolgus monkey at 0.5 mg/kg; assay type: ADME, organism-based, Macaca fascicularis; details: in vivo; method in brief: as §2
[14] = AUC in Sprague-Dawley rat at 1 mg/kg, po; assay type: ADME, organism-based; parameters: dose 1 mg/kg, route oral; details: plasma; method in brief: as §3
[15] = Total clearance in Sprague-Dawley rat at 1 mg/kg, iv; assay type: ADME, organism-based; parameters: dose 1 mg/kg, route intravenous; details: in vivo; method in brief: as §3
[16] = Cmax in cynomolgus monkey at 0.5 mg/kg, po; assay type: ADME, organism-based, Macaca fascicularis; parameters: dose 0.5 mg/kg, route oral; details: in vivo; method in brief: as §2
in vivo [17] = details: cynomolgus monkey, po, 0.5 mg/kg
[18] = Cmax in Sprague-Dawley rat at 1 mg/kg, po; assay type: ADME, organism-based; parameters: dose 1 mg/kg, route oral; details: in vivo; method in brief: as §3
[19] = Volume of distribution at steady state in cynomolgus monkey at 0.5 mg/kg, iv; assay type: ADME, organism-based, Macaca fascicularis; parameters: dose 0.5 mg/kg, route intravenous; details: in vivo, read-out: Vdss; method in brief: as §2
Mus musculus = experiment: Toxicity in human NCI-H2228 cells expressing EML4-ALK xenografted mouse model assessed as body weight loss at 20 mg/kg, po; details: in vivo
in vivo [20] = details: cynomolgus monkey, iv, 0.5 mg/kg
[21] = Half life in Sprague-Dawley rat at 1 mg/kg, po; assay type: ADME, organism-based; parameters: dose 1 mg/kg, route oral; details: in vivo; method in brief: as §3
[22] = Volume of distribution at steady state in Sprague-Dawley rat at 1 mg/kg, iv; assay type: ADME, organism-based; parameters: dose 1 mg/kg, route intravenous; details: in vivo, read-out: Vdss; method in brief: as §3

Hepatocyte growth factor receptor, sequence (P08581 whole entry): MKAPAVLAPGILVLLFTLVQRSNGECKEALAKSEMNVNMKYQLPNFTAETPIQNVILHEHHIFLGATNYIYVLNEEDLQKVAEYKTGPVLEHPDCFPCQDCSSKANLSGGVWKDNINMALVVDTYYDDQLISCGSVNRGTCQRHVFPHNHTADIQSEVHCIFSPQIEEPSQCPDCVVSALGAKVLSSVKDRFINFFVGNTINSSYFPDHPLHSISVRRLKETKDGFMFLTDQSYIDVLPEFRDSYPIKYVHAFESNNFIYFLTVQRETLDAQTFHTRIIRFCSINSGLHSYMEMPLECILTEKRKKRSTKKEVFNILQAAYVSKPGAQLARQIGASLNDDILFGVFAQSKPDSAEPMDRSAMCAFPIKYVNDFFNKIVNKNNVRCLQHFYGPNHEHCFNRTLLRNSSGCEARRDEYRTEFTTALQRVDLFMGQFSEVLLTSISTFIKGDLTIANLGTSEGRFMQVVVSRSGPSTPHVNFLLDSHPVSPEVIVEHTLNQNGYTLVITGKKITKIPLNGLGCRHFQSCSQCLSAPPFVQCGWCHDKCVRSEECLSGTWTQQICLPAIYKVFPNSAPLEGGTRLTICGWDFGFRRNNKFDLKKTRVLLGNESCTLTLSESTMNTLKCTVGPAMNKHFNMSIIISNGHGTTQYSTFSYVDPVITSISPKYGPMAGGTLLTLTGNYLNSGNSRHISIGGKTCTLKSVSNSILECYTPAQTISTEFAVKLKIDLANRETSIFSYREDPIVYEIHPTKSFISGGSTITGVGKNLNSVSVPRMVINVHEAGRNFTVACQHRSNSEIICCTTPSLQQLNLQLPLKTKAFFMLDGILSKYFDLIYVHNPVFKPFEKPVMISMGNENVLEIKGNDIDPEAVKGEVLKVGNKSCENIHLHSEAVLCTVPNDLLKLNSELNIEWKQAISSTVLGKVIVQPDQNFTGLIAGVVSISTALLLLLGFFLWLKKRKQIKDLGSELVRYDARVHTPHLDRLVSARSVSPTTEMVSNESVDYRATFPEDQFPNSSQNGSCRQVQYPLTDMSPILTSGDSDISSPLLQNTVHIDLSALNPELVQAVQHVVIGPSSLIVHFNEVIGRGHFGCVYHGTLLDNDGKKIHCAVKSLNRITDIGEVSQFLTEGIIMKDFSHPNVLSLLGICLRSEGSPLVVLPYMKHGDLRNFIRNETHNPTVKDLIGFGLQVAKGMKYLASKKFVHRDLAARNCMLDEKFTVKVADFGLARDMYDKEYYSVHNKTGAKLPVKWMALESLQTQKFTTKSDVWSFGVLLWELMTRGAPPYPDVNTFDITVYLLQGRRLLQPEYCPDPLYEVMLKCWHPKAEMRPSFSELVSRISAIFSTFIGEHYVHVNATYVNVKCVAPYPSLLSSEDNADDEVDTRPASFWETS
Vascular endothelial growth factor receptor 2, sequence (P35968 whole entry): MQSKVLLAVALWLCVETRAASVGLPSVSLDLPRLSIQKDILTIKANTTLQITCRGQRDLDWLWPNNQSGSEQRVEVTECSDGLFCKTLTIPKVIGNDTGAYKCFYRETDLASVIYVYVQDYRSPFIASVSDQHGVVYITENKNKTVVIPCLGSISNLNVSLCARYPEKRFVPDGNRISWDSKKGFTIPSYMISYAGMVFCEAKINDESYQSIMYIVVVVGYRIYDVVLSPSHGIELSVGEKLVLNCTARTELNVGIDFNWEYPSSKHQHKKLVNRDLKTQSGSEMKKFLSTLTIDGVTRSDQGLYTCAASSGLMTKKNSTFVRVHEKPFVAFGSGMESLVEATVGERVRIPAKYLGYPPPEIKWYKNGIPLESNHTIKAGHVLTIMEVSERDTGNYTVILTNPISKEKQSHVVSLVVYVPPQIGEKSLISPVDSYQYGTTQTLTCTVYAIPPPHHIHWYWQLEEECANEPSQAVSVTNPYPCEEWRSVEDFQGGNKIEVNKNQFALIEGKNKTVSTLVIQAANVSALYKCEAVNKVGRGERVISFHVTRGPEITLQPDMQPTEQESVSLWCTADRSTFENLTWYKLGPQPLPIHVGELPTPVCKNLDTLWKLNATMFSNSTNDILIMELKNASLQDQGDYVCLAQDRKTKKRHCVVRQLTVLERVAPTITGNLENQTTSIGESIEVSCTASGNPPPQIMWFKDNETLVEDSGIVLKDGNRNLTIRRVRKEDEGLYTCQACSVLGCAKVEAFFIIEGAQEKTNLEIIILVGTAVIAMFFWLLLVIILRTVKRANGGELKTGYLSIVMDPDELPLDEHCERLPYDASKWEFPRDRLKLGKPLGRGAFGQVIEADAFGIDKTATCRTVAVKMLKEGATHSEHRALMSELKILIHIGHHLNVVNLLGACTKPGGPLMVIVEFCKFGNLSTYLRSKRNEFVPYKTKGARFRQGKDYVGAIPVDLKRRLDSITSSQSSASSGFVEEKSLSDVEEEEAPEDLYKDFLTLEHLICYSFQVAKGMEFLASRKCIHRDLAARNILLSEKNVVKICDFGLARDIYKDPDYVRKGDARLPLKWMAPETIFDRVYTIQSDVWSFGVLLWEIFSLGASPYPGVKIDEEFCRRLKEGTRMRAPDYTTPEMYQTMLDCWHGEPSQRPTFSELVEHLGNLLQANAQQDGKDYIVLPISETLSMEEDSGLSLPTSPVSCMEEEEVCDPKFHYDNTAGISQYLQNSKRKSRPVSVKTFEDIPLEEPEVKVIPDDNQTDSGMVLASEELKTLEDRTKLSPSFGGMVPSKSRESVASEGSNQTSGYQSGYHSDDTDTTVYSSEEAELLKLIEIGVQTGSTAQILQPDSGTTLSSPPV
ALK tyrosine kinase receptor, sequence (Q9UM73 whole entry): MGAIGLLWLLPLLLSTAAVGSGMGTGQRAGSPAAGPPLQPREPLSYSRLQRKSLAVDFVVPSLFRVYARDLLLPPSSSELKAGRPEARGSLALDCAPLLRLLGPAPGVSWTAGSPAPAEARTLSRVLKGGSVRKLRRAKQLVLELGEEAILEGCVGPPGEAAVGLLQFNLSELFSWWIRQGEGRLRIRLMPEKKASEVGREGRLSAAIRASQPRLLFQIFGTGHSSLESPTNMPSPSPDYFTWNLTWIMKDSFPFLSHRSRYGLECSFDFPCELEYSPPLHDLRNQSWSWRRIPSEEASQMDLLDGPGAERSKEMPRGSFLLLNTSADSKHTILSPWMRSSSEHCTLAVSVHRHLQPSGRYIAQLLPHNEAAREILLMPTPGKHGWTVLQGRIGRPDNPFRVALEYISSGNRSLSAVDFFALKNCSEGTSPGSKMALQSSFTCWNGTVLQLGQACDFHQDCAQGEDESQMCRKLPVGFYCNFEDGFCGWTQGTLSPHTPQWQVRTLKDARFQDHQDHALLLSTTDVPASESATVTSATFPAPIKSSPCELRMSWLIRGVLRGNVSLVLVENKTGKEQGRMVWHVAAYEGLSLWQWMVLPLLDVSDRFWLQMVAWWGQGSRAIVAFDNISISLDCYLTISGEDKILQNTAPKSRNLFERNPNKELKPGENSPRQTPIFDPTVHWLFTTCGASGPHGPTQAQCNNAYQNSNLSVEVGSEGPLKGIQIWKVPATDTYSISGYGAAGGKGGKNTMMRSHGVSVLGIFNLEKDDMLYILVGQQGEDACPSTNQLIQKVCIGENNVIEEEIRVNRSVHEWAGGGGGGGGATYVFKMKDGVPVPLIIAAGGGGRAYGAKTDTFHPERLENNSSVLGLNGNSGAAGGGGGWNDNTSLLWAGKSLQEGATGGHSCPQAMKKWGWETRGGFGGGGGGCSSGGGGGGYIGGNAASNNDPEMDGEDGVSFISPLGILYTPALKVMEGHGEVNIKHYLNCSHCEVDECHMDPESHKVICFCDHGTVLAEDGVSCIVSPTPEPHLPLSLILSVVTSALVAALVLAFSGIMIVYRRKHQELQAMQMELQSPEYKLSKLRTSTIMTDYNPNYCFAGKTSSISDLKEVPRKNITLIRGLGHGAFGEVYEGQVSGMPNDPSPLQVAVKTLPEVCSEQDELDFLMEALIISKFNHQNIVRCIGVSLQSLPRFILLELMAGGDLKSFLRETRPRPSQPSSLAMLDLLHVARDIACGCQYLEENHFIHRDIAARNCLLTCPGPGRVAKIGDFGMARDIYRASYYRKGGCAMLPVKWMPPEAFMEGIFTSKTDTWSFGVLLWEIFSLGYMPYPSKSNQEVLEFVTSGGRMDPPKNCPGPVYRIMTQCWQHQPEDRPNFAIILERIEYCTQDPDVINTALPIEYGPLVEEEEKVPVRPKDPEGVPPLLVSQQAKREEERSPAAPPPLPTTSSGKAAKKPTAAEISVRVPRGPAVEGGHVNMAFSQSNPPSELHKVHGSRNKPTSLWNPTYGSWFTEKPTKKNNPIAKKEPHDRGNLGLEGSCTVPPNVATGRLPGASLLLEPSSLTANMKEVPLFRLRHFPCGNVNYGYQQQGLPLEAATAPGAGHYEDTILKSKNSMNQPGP

Row | IC50 [1] [µM] | IC50 [2] [µM] | IC50 [3] [µM] | IC50 (KARPAS-299 [4]) [µM] | microsomal CLint [5] [µL/min/mg] | IC50 [6] [µM] | microsomal CLint [7] [µL/min/mg] | Compound | further results
1 | > 5 | 0.0024 | > 5 | 0.0224 | 15.6 | 3.12 | 4.4 | CCc1cc2c(cc1N1CCN(C3CCC3)CC1)C(C)(C)c1[nH]c3cc(C#N)ccc3c1C2=O | 
2 | > 5 |  | 1.06 | 0.0048 | 23 | 0.186 | 15.8 | Cc1cc2c(cc1N1CCC(N3CCOCC3)CC1)C(C)(C)c1[nH]c3cc(C#N)ccc3c1C2=O | 
3 | > 5 | 0.016 | 2.99 | 0.0265 | 106 | 0.759 | 72 | CC1(C)c2cc(N3CCC(N4CCOCC4)CC3)ccc2C(=O)c2c1[nH]c1cc(C#N)ccc21 | 
4 | > 5 | 0.233 | > 5 | 0.238 | 16.4 | > 5 | 24.9 | CC1(C)c2ccc(N3CCN(C4CC4)CC3)cc2C(=O)c2c1[nH]c1cc(C#N)ccc21 | 
5 | > 5 | 0.0011 | > 5 | 0.0261 | 17.1 | > 5 | 58.5 | CCCc1cc2c(cc1N1CCC(N3CCOCC3)CC1)C(C)(C)c1[nH]c3cc(C#N)ccc3c1C2=O | 
6 | > 5 | 0.044 | > 5 | 0.121 | 59.1 | 0.882 | 20 | CC1(C)c2ccc(C3CCN(C4CC4)CC3)cc2C(=O)c2c1[nH]c1cc(C#N)ccc21 | 
7 | > 5 |  | > 5 | 0.003 | 17.7 |  | 8.7 | CCc1cc2c(cc1N1CCC(N3CCOCC3)CC1)C(C)(C)c1[nH]c3cc(C#N)ccc3c1C2=O [ALECTINIB] | inhibition in vivo at 20 mg/kg (NCI-H2228): 168%; AUC [8]: 696 ng·h/mL; inhibition in vivo at 20 mg/kg (KARPAS-299 [9]): 119%; clearance [10]: 6.04 mL/min/kg; half-life [11]: 17.8 h; bioavailability [12]: 65.2%; bioavailability [13]: 50.4%; AUC [14]: 1400 ng·h/mL; clearance [15]: 7.79 mL/min/kg; Cmax [16]: 55.8 ng/mL; half-life (in vivo [17]): 8.38 h; Cmax [18]: 60.8 ng/mL; Vd [19]: 5.28 L/kg; Activity (Mus musculus): Non-toxic; half-life (in vivo [20]): 10.4 h; half-life [21]: 12.6 h; Vd [22]: 9.33 L/kg
8 | > 5 | 0.0052 | > 5 | 0.0458 | 22.1 | 4.21 | 3.3 | CCc1cc2c(cc1N1CCN(C3CC3)CC1)C(C)(C)c1[nH]c3cc(C#N)ccc3c1C2=O | 
9 | > 5 |  | > 5 |  |  | > 5 |  | CCc1cc2c(cc1N1CCN(C3COC3)CC1)C(C)(C)c1[nH]c3cc(C#N)ccc3c1C2=O | 
10 | > 5 | 0.067 | > 5 | 0.0869 | 38.6 | 2.52 | 38.6 | CC1(C)c2ccc(C3CCN(C4COC4)CC3)cc2C(=O)c2c1[nH]c1cc(C#N)ccc21 | 
11 | > 5 |  | > 5 | 0.151 | 14.2 | > 5 | 20.6 | CC1(C)c2ccc(N3CCN(C4COC4)CC3)cc2C(=O)c2c1[nH]c1cc(C#N)ccc21 | 
